The target of test [1] is T1, Thioredoxin reductase (Homo sapiens, UniProt Q16881+Q9NNW7+Q86VQ6). Nature of the test: Inhibition of thioredoxin reductase. The test is classed as protein assay. In a few lines:
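TrxR-only activity in HE buffer (100 mM HEPES pH 7.2, 5 mM EDTA) with 1.0 μM TrxR, 10 mM DTNB, 1 mM NADPH and inhibitor (final). Compound and enzyme added first, reaction started with NADPH/DTNB at 37 °C. OD 412 nm read every 10 s for initial linear rates. IC50 is 50% inhibition of thionitrobenzoate formation.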

The test system of the next test is MCF7. Nature of the test: Inhibition of growth of MCF-7 breast cancer cells in culture. To be noted: Homo sapiens. In kind it is functional, cell-based. In short, it runs like this:
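Human MCF-7 cells seeded at 3000/well in DMEM + 10% FBS, 16 h at 37 °C, 5.5% CO2, then compound 0.1–20 μM for 72 h. MTT added for 3 h, formazan dissolved in DMSO, dual OD read at 595/655 nm. Viability given as % of untreated control. IC50 is concentration halving growth versus control. Triplicate determinations.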

The target of test [2] is T1, Thioredoxin reductase. Nature of the test: Inhibition of thioredoxin reductase in the presence of thioredoxinand insulin. In kind it is protein assay. In short, it runs like this:
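Insulin reduction coupled to Trx/TrxR, final concentrations: 100 mM HEPES pH 7.2, 5 mM EDTA, 1 mM NADPH, 1.0 μM TrxR, 0.8 μM Trx, 2.5 mg/mL bovine insulin plus inhibitor. 30 min at 37 °C, stopped with 6 M guanidine HCl/50 mM Tris pH 8.0/10 mM DTNB, absorbance at 412 nm. IC50 for 50% inhibition of thionitrobenzoate formation.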

The values that follow come from ChEMBL document CHEMBL1149182, “Cyclodextrin-derived diorganyl tellurides as glutathione peroxidase mimics and inhibitors of thioredoxin reductase and cancer cell growth” (J Med Chem, 2004).

Structures are written as SMILES.

A word on the IC50: it is the concentration that inhibits the measured activity by half.

As to `OCC1O[C@@H]2O[C@@H]3C(C[Te]c4ccccc4)O[C@H](O[C@@H]4C(CO)O[C@H](O[C@@H]5C(CO)O[C@H](O[C@@H]6C(CO)O[C@@H](O[C@@H]7C(CO)O[C@H](O[C@@H]8C(CO)O[C@H](O[C@H]1C(O)C2O)C(O)C8O)C(O)C7O)C(O)C6O)C(O)C5O)C(O)C4O)C(O)C3O` (stereo partly specified), the IC50 against Thioredoxin reductase [1] is 1.6 µM; in the test on MCF7, 10.1 µM; at Thioredoxin reductase [2], 7.6 µM.

With `OCC1O[C@@H]2O[C@@H]3C(CO)O[C@H](O[C@@H]4C(CO)O[C@H](O[C@@H]5C(CO)O[C@@H](O[C@@H]6C(CO)O[C@H](O[C@@H]7C(C[Te]CC8O[C@@H]9O[C@@H]%10C(CO)O[C@@H](O[C@@H]%11C(CO)O[C@H](O[C@@H]%12C(CO)O[C@H](O[C@@H]%13C(CO)O[C@H](O[C@@H]%14C(CO)O[C@H](O[C@@H]%15C(CO)O[C@H](O[C@H]8C(O)C9O)C(O)C%15O)C(O)C%14O)C(O)C%13O)C(O)C%12O)C(O)C%11O)C(O)C%10O)O[C@H](O[C@@H]8C(CO)O[C@H](O[C@H]1C(O)C2O)C(O)C8O)C(O)C7O)C(O)C6O)C(O)C5O)C(O)C4O)C(O)C3O` (stereo partly specified), the figures for the IC50 at Thioredoxin reductase [1], with MCF7 and at Thioredoxin reductase [2] were 2.4 µM, 1.4 µM and 0.5 µM, respectively.

For the molecule `OCC1O[C@@H]2O[C@@H]3C(C[Se]c4ccccc4)O[C@H](O[C@@H]4C(CO)O[C@H](O[C@@H]5C(CO)O[C@H](O[C@@H]6C(CO)O[C@@H](O[C@@H]7C(CO)O[C@H](O[C@@H]8C(CO)O[C@H](O[C@H]1C(O)C2O)C(O)C8O)C(O)C7O)C(O)C6O)C(O)C5O)C(O)C4O)C(O)C3O` (stereo partly specified), the IC50 against Thioredoxin reductase [1] turned out to be 17.8 µM; in the test on MCF7 it was 10.2 µM; at Thioredoxin reductase [2], 18 µM.

In the case of `OCC1O[C@@H]2O[C@@H]3C(C[Te]c4ccc(O)cc4)O[C@H](O[C@@H]4C(CO)O[C@H](O[C@@H]5C(CO)O[C@H](O[C@@H]6C(CO)O[C@@H](O[C@@H]7C(CO)O[C@H](O[C@@H]8C(CO)O[C@H](O[C@H]1C(O)C2O)C(O)C8O)C(O)C7O)C(O)C6O)C(O)C5O)C(O)C4O)C(O)C3O` (stereo partly specified), the IC50 against Thioredoxin reductase [1] is 18 µM; with MCF7, 1.6 µM; on Thioredoxin reductase [2], 4 µM.

Consider `COc1ccc([Te]CC2O[C@@H]3O[C@@H]4C(CO)O[C@H](O[C@@H]5C(CO)O[C@H](O[C@@H]6C(CO)O[C@@H](O[C@@H]7C(CO)O[C@H](O[C@@H]8C(CO)O[C@H](O[C@@H]9C(CO)O[C@H](O[C@H]2C(O)C3O)C(O)C9O)C(O)C8O)C(O)C7O)C(O)C6O)C(O)C5O)C(O)C4O)cc1` (stereo partly specified), for which the IC50 against Thioredoxin reductase [1] stood at 1.6 µM; with MCF7, 4.6 µM; at Thioredoxin reductase [2], 7.6 µM.

As to `CN(C)c1ccc([Te]CC2O[C@@H]3O[C@@H]4C(CO)O[C@H](O[C@@H]5C(CO)O[C@H](O[C@@H]6C(CO)O[C@@H](O[C@@H]7C(CO)O[C@H](O[C@@H]8C(CO)O[C@H](O[C@@H]9C(CO)O[C@H](O[C@H]2C(O)C3O)C(O)C9O)C(O)C8O)C(O)C7O)C(O)C6O)C(O)C5O)C(O)C4O)cc1` (stereo partly specified), the IC50 is 0.26 µM against Thioredoxin reductase [1], 10.4 µM with MCF7 and 3.4 µM at Thioredoxin reductase [2].

For the molecule `CCCC[Te]CC1O[C@@H]2O[C@@H]3C(CO)O[C@H](O[C@@H]4C(CO)O[C@H](O[C@@H]5C(CO)O[C@@H](O[C@@H]6C(CO)O[C@H](O[C@@H]7C(CO)O[C@H](O[C@@H]8C(CO)O[C@H](O[C@H]1C(O)C2O)C(O)C8O)C(O)C7O)C(O)C6O)C(O)C5O)C(O)C4O)C(O)C3O` (stereo partly specified), the IC50 against Thioredoxin reductase [1] was found to be 18 µM; with MCF7 it was 6 µM; on Thioredoxin reductase [2], 1.2 µM.
